The values that follow come from ChEMBL document CHEMBL1145590, “Discovery and initial SAR of arylsulfonylpiperazine inhibitors of 11beta-hydroxysteroid dehydrogenase type 1 (11beta-HSD1)” (Bioorg Med Chem Lett, 2008).

What is called IC50 is the concentration needed to halve the response being measured. By clearance is commonly meant the rate of elimination divided by the concentration. A high value points to efficient removal. A word on the bioavailability: it is dose-corrected exposure relative to a reference, in per cent. A higher bioavailability goes with much systemic uptake.

The target of data set [1] is T1, 11-beta-hydroxysteroid dehydrogenase 1 (Homo sapiens, UniProt P28845).
Data set [2] concerns the target 11-beta-hydroxysteroid dehydrogenase 1 (Mus musculus, UniProt P50172). The data set is described as follows: Inhibition of mouse recombinant 11beta-HSD1 assessed as conversion of [3H]cortisone to [3H]cortisol by SPA assay.
The target in data set [3] is T1, 11-beta-hydroxysteroid dehydrogenase 1. This is another data set of the same source.
The nature of data set [4]: Clearance in rat. It counts as ADME, organism-based. As to conditions: in vivo.
Data set [5] in a line: Oral bioavailability in rat. To be noted: in vivo. In kind it is ADME, organism-based.
Data set [6] can be described thus: Metabolic stability in human liver microsomes after 10 mins. It counts as ADME, Microsome. As to conditions: read-out: Stability. A digest of the protocol:
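Test compound incubated with human liver microsomes. Percent parent remaining measured at 10 min.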
(Liver microsomes are vesicles of endoplasmic reticulum, rich in cytochrome P450 enzymes.)

Data set [7] has as its target T2, 11-beta-hydroxysteroid dehydrogenase type 2 (Homo sapiens, UniProt P80365).
T2 sequence (P80365 whole entry): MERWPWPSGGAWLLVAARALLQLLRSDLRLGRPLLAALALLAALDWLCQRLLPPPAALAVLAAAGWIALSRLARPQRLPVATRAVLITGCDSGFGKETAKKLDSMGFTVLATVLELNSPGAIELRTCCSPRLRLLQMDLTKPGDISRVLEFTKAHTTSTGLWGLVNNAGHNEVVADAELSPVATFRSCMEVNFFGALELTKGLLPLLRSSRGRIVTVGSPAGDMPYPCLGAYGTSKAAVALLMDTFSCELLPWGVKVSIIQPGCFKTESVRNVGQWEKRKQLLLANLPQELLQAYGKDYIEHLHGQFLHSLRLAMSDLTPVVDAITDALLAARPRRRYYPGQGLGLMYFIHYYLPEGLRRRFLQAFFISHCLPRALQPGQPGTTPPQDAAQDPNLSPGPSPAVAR
In words: Inhibition of 11beta-HSD2.

T1 sequence (P28845 whole entry): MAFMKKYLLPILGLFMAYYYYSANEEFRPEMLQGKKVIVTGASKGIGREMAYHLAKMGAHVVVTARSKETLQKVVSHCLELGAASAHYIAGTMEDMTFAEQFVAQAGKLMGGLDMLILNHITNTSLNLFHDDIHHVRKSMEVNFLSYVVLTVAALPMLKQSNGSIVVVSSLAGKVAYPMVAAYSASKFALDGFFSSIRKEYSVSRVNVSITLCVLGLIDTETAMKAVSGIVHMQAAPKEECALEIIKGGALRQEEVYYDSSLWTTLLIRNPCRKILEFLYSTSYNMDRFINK
Sequence of 11-beta-hydroxysteroid dehydrogenase 1 (Mus musculus, UniProt P50172) (P50172 whole entry): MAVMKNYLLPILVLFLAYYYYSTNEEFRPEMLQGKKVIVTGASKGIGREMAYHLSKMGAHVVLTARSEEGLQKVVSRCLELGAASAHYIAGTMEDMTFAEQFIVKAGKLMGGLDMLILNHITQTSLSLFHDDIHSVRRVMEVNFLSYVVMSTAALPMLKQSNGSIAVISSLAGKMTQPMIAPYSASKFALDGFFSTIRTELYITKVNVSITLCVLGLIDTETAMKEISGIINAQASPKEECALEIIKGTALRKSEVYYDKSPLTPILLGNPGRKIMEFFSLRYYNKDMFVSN

With `FC(F)(F)c1cccnc1N1CCN(Cc2ccccc2)CC1`, the IC50 in data set [1] is 550 nM; in data set [2] it was > 1000 nM; in data set [3], 1930 nM.

For the molecule `CC(C)(C)c1ccc(S(=O)(=O)N2CCN(c3ccc([N+](=O)[O-])cc3)CC2)cc1`, in data set [4], the clearance is 16.7 mL/min/kg. Further, the values for the IC50 in data set [1], in data set [2] and in data set [3] were 10 nM, 161 nM and 247 nM, respectively. Moreover, the bioavailability in data set [5] worked out at 7%. Moreover, in data set [6], the remaining at 10 min turned out to be 90%.

On to `Cc1ccc(S(=O)(=O)N2CCN(c3ncccc3C(F)(F)F)CC2)cc1`, for which the IC50 in data set [1] was 16 nM; in data set [2], 32 nM; in data set [3], 461 nM; in data set [7] it was > 10000 nM.

`CCc1ccc(S(=O)(=O)N2CCN(c3ncccc3C(F)(F)F)CC2)cc1`: the values for the IC50 in data set [1], in data set [2] and in data set [3] were 18 nM, 53 nM and 510 nM, respectively.

Regarding `O=S(=O)(c1ccc2ccccc2c1)N1CCN(c2ncccc2C(F)(F)F)CC1`, the IC50 in data set [2] worked out at 11 nM.

`O=[N+]([O-])c1ccc(S(=O)(=O)N2CCN(c3ncccc3C(F)(F)F)CC2)cc1`: the concentration for half-maximal inhibition (IC50) is 37 nM in data set [1], 311 nM in data set [2] and 922 nM in data set [3].

As to `O=S(=O)(c1cccc(C(F)(F)F)c1)N1CCN(c2ncccc2C(F)(F)F)CC1`, the IC50 in data set [1] was 64 nM; in data set [2], 53 nM; in data set [3], > 1000 nM.

As for `CC(C)(C)c1ccc(S(=O)(=O)N2CCN(c3ncccc3C(F)(F)F)CC2)cc1`, the remaining at 10 min in data set [6] is 61%.

Take `C[C@H]1CN(c2ncccc2C(F)(F)F)CCN1S(=O)(=O)c1ccc(C(C)(C)C)cc1`: the IC50 in data set [1] was 9 nM; in data set [2], 17 nM; in data set [3], 569 nM.

As for `O=C(c1ccccc1)N1CCN(c2ncccc2C(F)(F)F)CC1`, the values for the IC50 in data set [1], in data set [2] and in data set [3] were 262 nM, > 1000 nM and > 1000 nM, respectively.

With `CCC1CN(c2ncccc2C(F)(F)F)CCN1S(=O)(=O)c1ccc(C(C)(C)C)cc1` (stereo not given), the IC50 was 17 nM in data set [1], 6 nM in data set [2] and > 1000 nM in data set [3].

Regarding `CC1CN(c2ncccc2C(F)(F)F)CCN1S(=O)(=O)c1ccc(C(C)(C)C)cc1` (stereo not given), the IC50 in data set [1] worked out at 9 nM; in data set [2], 4 nM; in data set [3], 632 nM.

As to `O=S(=O)(c1ccccc1)N1CCN(c2ncccc2C(F)(F)F)CC1`, the IC50 in data set [1] is 45 nM; in data set [2], 122 nM; in data set [3], 724 nM.

As for `O=S(=O)(c1cccc2ccccc12)N1CCN(c2ncccc2C(F)(F)F)CC1`, the IC50 is 13 nM in data set [1], 80 nM in data set [2] and 329 nM in data set [3].

As to `Cc1ccc(S(=O)(=O)N2CCN(c3ccccn3)CC2)cc1`, the IC50 in data set [1], in data set [2] and in data set [3] was > 1000 nM throughout.

In the case of `Cc1ccc(S(=O)(=O)N2CCN(c3ncccc3C)CC2)cc1`, the IC50 in data set [1] is 152 nM; in data set [2] it was 240 nM; in data set [3], > 1000 nM.

With `Cc1ccc(S(=O)(=O)N2CCN(c3ncccc3Cl)CC2)cc1`, the IC50 in data set [1] was 117 nM; in data set [2], 146 nM; in data set [3] it was > 1000 nM.

Turning to `Cc1ccc(S(=O)(=O)N2CCN(c3ncccc3C#N)CC2)cc1`, the concentration for half-maximal inhibition (IC50) in data set [1] was 628 nM; in data set [3], > 1000 nM.

In the case of `CC(C)(C)c1ccc(S(=O)(=O)N2CCN(c3ccccc3F)CC2)cc1`, the half-maximal inhibitory concentration (IC50) is 106 nM in data set [1], 98 nM in data set [2] and > 1000 nM in data set [3].

As to `COc1ccc(S(=O)(=O)N2CCN(c3ncccc3C(F)(F)F)CC2)cc1`, the concentration for half-maximal inhibition (IC50) in data set [1] is 19 nM; in data set [2], 32 nM; in data set [3] it was 456 nM.

Consider `N#Cc1ccc(S(=O)(=O)N2CCN(c3ncccc3C(F)(F)F)CC2)cc1`, for which the IC50 in data set [1] worked out at 50 nM; in data set [2] it was 546 nM; in data set [3], 978 nM.

As to `C[C@@H]1CN(c2ncccc2C(F)(F)F)CCN1S(=O)(=O)c1ccc(C(C)(C)C)cc1`, the half-inhibitory concentration (IC50) worked out at 11 nM in data set [1], 4 nM in data set [2] and 762 nM in data set [3].
